Drawing on ChEMBL document CHEMBL4316658, “Structure and Absolute Configuration of Abietane Diterpenoids from Salvia clinopodioides: Antioxidant, Antiprotozoal, and Antipropulsive Activities” (J Nat Prod, 2019), this text covers IC50, ED50 and Ratio IC50 for 14 molecules.

Each structure is given as a SMILES string. Where a name gives a salt, the structure may show the parent alone.

The test system of assay [1] is Brain. The assay is described as follows: Antioxidant activity in Wistar rat brain homogenate assessed as inhibition of […] lipid peroxidation by measuring reduction in TBARS level preincubated for 30 mins followed by […] and measured after 1 hr. Format: functional, tissue-based. The essentials: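 Adult male Wistar rat whole brain homogenized 1/10 (w/v) in PBS pH 7.4. Spun 10 min at 800 rcf; supernatant set to 2.666 mg protein/mL. Supernatant with EDTA and compound in DMSO preincubated 30 min at 37 °C. FeSO4 added (10 μM final), then 1 h at 37 °C. TBA/TCA reagent added, heated 80 °C 30 min, A540 read. Calibrated against TMP standard curve; IC50 by linear regression.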

Assay [2] can be described thus: Antioxidant activity assessed as DPPH radical scavenging activity measured after 30 mins. Format: functional. The essentials:
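Test compound solution (50 μL) mixed with 150 μL ethanolic DPPH, 100 μM final; 37 °C for 30 min; absorbance at 515 nm. Percent inhibition relative to a 100 μM DPPH ethanol blank.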
(DPPH is a stable violet radical that fades when it is reduced.)

In a further assay the test system is Entamoeba histolytica. The experiment in a line: Antiparasitic activity against Entamoeba histolytica HM1-IMSS trophozoites assessed as inhibition of parasitic growth treated for 48 hrs followed by compound washout and measured after 48 hrs by MTT/PMS dye based colorimetric method. Format: functional, organism-based. The conditions noted are these: HM-1:IMSS. Summed up:
(§1)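 Axenic log-phase trophozoites in TYI-S-33 medium: E. histolytica HM1-IMSS with 10% heat-inactivated bovine serum (6 × 10^3 cells); G. lamblia IMSS:8909:1 with 10% calf serum and bovine bile (5 × 10^4 cells). Exposed 48 h at 37 °C to 2.5−200 μg/mL in DMSO, then subcultured drug-free 48 h. Counted by hemocytometer, confirmed by MTT/PMS formazan at 570 nm. Duplicates, ≥3 repeats; IC50 by probit regression.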

A further assay deals with Giardia intestinalis. The experiment in a line: Antiparasitic activity against Giardia intestinalis IMSS:0989:1 assessed as inhibition of parasitic growth treated for 48 hrs followed by compound washout and measured after 48 hrs by MTT/PMS dye based colorimetric method. Conditions: Giardia duodenalis, IMSS:0989:1, 48 h; call rule not given here. Format: functional, organism-based. Summed up:
as §1

Another assay has as its system Rattus norvegicus. The assay is described as follows: Antidiarrheal activity in po dosed Sprague-Dawley rat assessed as inhibition of charcoal-gum acacia-induced hyperperistalsis by measuring reduction in distance travelled by charcoal from pylorus to cecum pretreated for 20 mins followed by charcoal meal stimulation and measured after 30 mins. The format is functional. The conditions noted are these: read-out: ID50 (the source's name).

For assay [3], the system named is Brain. The experiment in a line: Potency index, ratio of BHT IC50 to test compound IC50 for antioxidant activity in Wistar rat brain homogenate assessed as inhibition of FeCl2-induced lipid peroxidation. The format is functional, tissue-based.
Assay [4] relates to Brain. The experiment in a line: Potency index, ratio of quercetin IC50 to test compound IC50 for antioxidant activity in Wistar rat brain homogenate assessed as inhibition of FeCl2-induced lipid peroxidation. Format: functional, tissue-based.
Setting [5] is: Rattus norvegicus, Wistar, Brain, read-out: IC50.

Turning to `COc1c(C(C)C)cc2c(c1O)[C@]13CCC[C@](C)([C@H](O)OC1=O)[C@@H]3CC2`, the IC50 (as a rule, the concentration at which inhibition is half-maximal) in the assay with Brain [1] was “Not Active”; in assay [2], “Not Active”; in the assay on Entamoeba histolytica, 43 µM; in the assay on Giardia intestinalis it was 67.1 µM. For the same molecule, in the assay with Rattus norvegicus, the ED50 came to 2.2 µmol/kg.

Take `CN(C)C(=O)C(CCN1CCC(O)(c2ccc(Cl)cc2)CC1)(c1ccccc1)c1ccccc1` [LOPERAMIDE HYDROCHLORIDE]: the ED50 with Rattus norvegicus was found to be 0.2 µmol/kg.

Regarding `COC(=O)[C@]12CCC[C@](C)(C=O)[C@@H]1CCc1cc(C(C)C)c(OC)c(O)c12`, the IC50 was 19.2 µM with Brain [1] (setting [5]), “Not Active” in assay [2], 48.5 µM in the assay with Entamoeba histolytica and 61.8 µM in the assay on Giardia intestinalis.

On to `COc1c(C(C)C)cc2c(c1O)[C@]13CCC[C@](C)([C@H](OC(C)=O)OC1=O)[C@@H]3CC2`, for which the IC50 entry was “Not Active” in the assay with Brain [1], “Not Active” in assay [2], 34.9 µM in the assay with Entamoeba histolytica and 46.4 µM in the assay on Giardia intestinalis.

For `Cc1cc(C(C)(C)C)c(O)c(C(C)(C)C)c1` [BUTYLATED HYDROXYTOLUENE], in the assay with Brain [1] (setting [5]), the IC50 was found to be 1.2 µM.

For `CC[C@H]1CN2CCc3cc(OC)c(OC)cc3[C@@H]2C[C@@H]1C[C@H]1NCCc2cc(OC)c(OC)cc21` [EMETINE], in the assay on Giardia intestinalis, the IC50 was found to be 0.8 µM.

As to `CC(C)c1cc2c(c(O)c1O)[C@]13CCC[C@](C)(COC1=O)[C@@H]3CC2`, the IC50 in the assay on Brain [1] (setting [5]) was determined as 2.7 µM; in assay [2] (read-out: IC50) it was 29.9 µM; in the assay on Entamoeba histolytica, 31.3 µM; in the assay with Giardia intestinalis it was 49 µM. The Ratio IC50 in the assay with Brain [3] and in the assay with Brain [4] was 2 throughout. In addition, in the assay with Rattus norvegicus, the ED50 was determined as 5.5 µmol/kg.

Take `COc1c(C(C)C)cc2c(c1O)C[C@]13CCC[C@](C)(C(=O)O1)[C@@H]3CC2`: the IC50 was 40.9 µM with Brain [1] (setting [5]) and “Not Active” in assay [2].

On to `CC(=O)Oc1c(C(C)C)cc2c(c1OC(C)=O)[C@]13CCC[C@](C)([C@H](OC(C)=O)OC1=O)[C@@H]3CC2`, for which the IC50 entry is “Not Active” with Brain [1], “Not Active” in assay [2], 39.5 µM in the assay on Entamoeba histolytica and 47.7 µM in the assay with Giardia intestinalis. Also, the ED50 in the assay with Rattus norvegicus turned out to be 2.7 µmol/kg.

Take `O=c1c(O)c(-c2ccc(O)c(O)c2)oc2cc(O)cc(O)c12` [QUERCETIN]: the IC50 in assay [2] (read-out: IC50) came to 10.9 µM. Further, the ED50 with Rattus norvegicus stood at 1.1 µmol/kg.

As to `Cc1c(C)c2c(c(C)c1O)CC[C@@](C)(CCC[C@H](C)CCC[C@H](C)CCCC(C)C)O2` [ALPHA-TOCOPHEROL], the IC50 in assay [2] (read-out: IC50) came out at 31.7 µM.

As to `Cc1ncc([N+](=O)[O-])n1CCO` [METRONIDAZOLE], the IC50 in the assay on Entamoeba histolytica worked out at 0.2 µM; in the assay with Giardia intestinalis it was 1.2 µM.

As for `CC(C)c1cc2c(c(O)c1O)[C@]13CCC[C@](C)([C@H](O)OC1=O)[C@@H]3CC2`, the IC50 with Brain [1] (setting [5]) was determined as 5.9 µM; in assay [2] (read-out: IC50), 24.8 µM; with Entamoeba histolytica, 37.8 µM; in the assay on Giardia intestinalis it was 63 µM. Also, the figures for the Ratio IC50 in the assay with Brain [3] and with Brain [4] were 5 and 4, respectively. Besides, the ED50 with Rattus norvegicus came out at 4.1 µmol/kg.

Take `COc1c(C(C)C)cc2c(c1OC(C)=O)[C@]13CCC[C@](C)([C@H](OC(C)=O)OC1=O)[C@@H]3CC2`: the IC50 entry (with Brain [1]; in assay [2]) was “Not Active” each time.
